# A selection: hits, their analogues and other compounds. The true share with any hit is near 2.5%.
# PRMT1 inh – PRMT1 methyltransferase inhibitors, primary screen, biochemical, fluorescence polarization | Protein arginine N-methyltransferase 1 (Homo sapiens), Q99873 | recombinant PRMT1, activity-based probe fluorescence polarization | inhibition, % at 2.79 µM | hit rate 1.3% among 370,000;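 active = inhibition above about 21% made by adding two undisclosed values, limit read from the data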
# TCR-CD3 inh – inhibitors of human TCR-CD3 interaction, primary screen, biochemical, fluorescence, TAMRA-labeled TCR probe; T-cell receptor (TCR); inhibition, % at 9.4 µM; hit rate 0.37% among 360,000; AID 651800, 2012; in the data active = inhibition above about 19%;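 also: recombinant mutant TCR 2C K166C tagged with TAMRA read by polarization; 0% = receptor in buffer alone and 100% = receptor with positive control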
# HTRA1 inhibitor – HTRA1 serine protease inhibitors, primary screen, biochemical, fluorescence polarization, HTS | Q92743 | recombinant HTRA1, FP-rhodamine activity-based probe | inhibition, % at 5.96 µM | hit rate 0.5% among 340,000; in the data active = inhibition above about 36%;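 also: 0% = enzyme with DMSO and 100% = wells lacking enzyme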
# Target sequence (Q92743 whole entry, looked up): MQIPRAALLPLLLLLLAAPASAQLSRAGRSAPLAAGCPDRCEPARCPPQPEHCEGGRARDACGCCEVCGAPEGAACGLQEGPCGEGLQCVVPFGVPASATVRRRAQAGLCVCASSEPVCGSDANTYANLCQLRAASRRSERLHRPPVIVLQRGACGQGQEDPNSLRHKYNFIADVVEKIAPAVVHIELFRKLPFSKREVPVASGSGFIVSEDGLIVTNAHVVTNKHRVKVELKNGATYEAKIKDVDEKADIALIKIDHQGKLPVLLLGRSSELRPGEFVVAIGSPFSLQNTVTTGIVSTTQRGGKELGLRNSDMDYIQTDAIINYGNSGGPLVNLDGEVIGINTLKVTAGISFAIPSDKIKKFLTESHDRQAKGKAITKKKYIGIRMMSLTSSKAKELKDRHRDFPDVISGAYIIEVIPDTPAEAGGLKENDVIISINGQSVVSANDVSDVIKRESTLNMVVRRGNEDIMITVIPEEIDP
# mABHD4 FP – ABHD4 inhibitors, primary screen, biochemical, fluorescence polarization, mouse. AID 720543, 2013. purified mABHD4, FP-Rh probe fluorescence polarization. hit rate 0.54% among 370,000. (Lyso)-N-acylphosphatidylethanolamine lipase (Mus musculus), Q8VD66. inhibition, % at 8.92 µM;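 active = inhibition exceeding the mean over every tested compound plus 3 SD, cut at about 30% in these data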;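 also: 0% = plate median of compound wells and 100% = S159A mutant with DMSO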
#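 Assay system: mABHD4 protein; medium: HEPES pH 7.0, NaCl, Pluronic buffer; dosing: 8.92 µM, single dose; schedule: 45 min + 60 min at 25 °C; signal: FP readout, ex 525 nm / em 598 nm; read-out: normalized percent inhibition of probe labeling; repeats: single replicate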
# SIAE primary – human SIAE inhibitors, primary screen, biochemical, fluorescence polarization, FP-Rh probe, 1536-well HTS; Sialate O-acetylesterase (Homo sapiens), Q9HAT2; SIAE FP-Rh probe binding; inhibition, % at 9.66 µM; hit rate 0.69% among 370,000;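 active = inhibition above a cutoff: mean of compounds within the control limits plus 3 SD of those, cut at about 17% in these data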;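 also: 0% = plate median of compound wells and 100% = probe without SIAE protein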
# SIAE inh conf – human SIAE inhibitors, retest, confirmation, biochemical, fluorescence polarization, FP-Rh probe, triplicate | inhibition, % at 9.66 µM | hit rate 13% among 2,300 | SIAE FP-Rh activity-based probe | shares compounds with SIAE primary;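 active = mean inhibition of the replicates above the hit cutoff set in the primary screen, cut at about 17% in these data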;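 also: 0% = SIAE with DMSO and probe and 100% = probe without SIAE; inhibitors lower polarization as more probe stays unbound to SIAE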
# Active calls of the source: *; . = not tested or not shown.
SMILES,PRMT1 inh,TCR-CD3 inh,HTRA1 inhibitor,mABHD4 FP,SIAE primary,SIAE inh conf
C[C@@H]1CCN(C2CC2)S(=O)(=O)c2ccc(N3CC[C@H](N(C)C)C3)cc2O1,-0.3,.,.,2.8,4.1,.
Cc1c(CCC(=O)NCCCn2ccnc2)c(=O)oc2cc3occ(C(C)(C)C)c3cc12,-2.1,-4.8,1.1,11.9,18.2*,0.7
COCCCNC(=O)C[C@H]1C[C@@]2(C(=O)OC)C(=C[C@H](COCc3ccccc3)O[C@@H]2C)N(Cc2cccc3ccccc23)C1=O,-3.1,.,.,-6.3,1.7,.
COc1ccc(-n2c(Cc3cccn3C)nnc2SCC(=O)Nc2nccs2)cc1,6.7,0.1,6.7,0.5,17.3*,2.6
CSc1ccccc1NC(=O)CSCc1nc2sc(C)c(C)c2c(=O)[nH]1,6.9,-7.4,-6.5,0.7,-1.8,.
O=C(NC(=S)N(Cc1ccccc1)Cc1ccccc1)c1ccccc1F,3.6,-4.1,-12.2,2.5,78.7*,-1.8
CN(C)c1ccc(CN(C(=O)/C=C/c2ccco2)C2CCS(=O)(=O)C2)cc1 (centres undefined),3.5,2.4,.,4.4,10.1,.
CCN(CC)S(=O)(=O)c1cccc(NC(=O)CC2CCCC2)c1,-1.0,-0.2,-5.5,3.2,3.1,.
CC(C)CNS(=O)(=O)/C=C/c1cc2c(cc1CNC(=O)OC(C)(C)C)OCO2,-0.1,.,.,-4.0,13.3,.
C=CCNC(=O)C(=O)NCC1CCCN1S(=O)(=O)c1cccs1 (centres undefined),-1.0,4.6,-3.1,2.5,19.8*,4.7
C[C@@H](CO)N(CCc1cn(Cc2ccccc2)nn1)S(=O)(=O)c1ccccc1Br,1.5,.,.,4.9,-3.9,.
COc1ccc(S[C@]2(C(=O)N(C)C)CC(=O)N(c3ccc(Cl)cc3)[C@@H]2c2ccc(OC)cc2)cc1,-1.7,.,.,-15.7,0.2,.
CCN=C1SC(CC(=O)Nc2ccc(N3CCOCC3)cc2)C(=O)N1CC (centres undefined),-5.5,-7.2,0.1,1.0,18.9*,-0.2
COC(=O)[C@]12C[C@H](CC(=O)N3CCCC3)C(=O)N(CCC3=CCCCC3)C1=C[C@H](C1CCCC1)O[C@@H]2C,8.5,.,.,-9.4,1.8,.
Cc1ccc(C)c(Cn2c(=O)n(CCC(=O)NCc3ccco3)c(=O)c3ccccc32)c1,-0.6,7.6,1.2,-1.8,-18.4,.
Cc1c(C(C)c2ccccc2O)c2ccccc2n1C (centres undefined),10.5,.,.,1.9,4.5,.
COc1ccc(S[C@]2(C(=O)NCc3ccccc3)CC(=O)N[C@@H]2c2ccc(OC)cc2)cc1,-1.6,.,.,-3.8,-1.7,.
CCOC(=O)[C@H](Cc1ccccc1)NC(=O)[C@H]1C[C@@]2(N3CCCCC3)c3ccccc3N(C(=O)OC(C)(C)C)[C@H]2N1C(=O)OC(C)(C)C,2.6,.,.,-5.6,5.5,.
Cc1cc(C)c(-c2csc(NC(=O)C3=COCCO3)n2)c(C)c1,1.3,-10.4,-12.5,-2.6,-5.1,.
O=C1c2ccccc2C2=Nc3ccccc3SC(c3cccc(F)c3)C12 (centres undefined),3.3,-2.1,5.4,17.6,17.9*,-9.5
CCOC(=O)c1c(C)sc2c1N(C(=O)CN(CC)CC)c1ccccc1S2,-0.5,-9.8,-2.0,0.1,17.4*,0.7
Cc1nc(Cl)c(N=Cc2cccc([N+](=O)[O-])c2)c(Cl)n1,-6.9,3.2,2.1,5.6,17.7*,0.2
CCCn1c(=O)[nH]c(=O)c2c1nc(-c1ccc(OC)c(Br)c1)n2CCOC,-3.9,-1.2,-2.9,-7.6,20.9*,-16.8
CCN(C(=O)COC(=O)Cc1coc2cc(C)ccc12)c1c(N)n(Cc2ccccc2)c(=O)[nH]c1=O,0.8,0.2,-0.5,-3.3,-2.2,.
COc1cc(CNc2ncnc3c2ncn3[C@H]2CN(Cc3ccc(Cl)cc3)C[C@@H](CO)O2)cc(OC)c1OC,2.0,-5.3,.,-2.5,19.1*,-3.8
CS(=O)(=O)N(CC(=O)NCCSCc1c(F)cccc1Cl)c1ccc2c(c1)OCO2,3.0,-7.2,6.8,-0.7,18.3*,6.9

# Screens deposited in PubChem BioAssay by The Scripps Research Institute Molecular Screening Center.
